Most compounds without a hit are left out; they make up all but 0.95% or so of the library.
Diaph inh CS = diaphorase inhibitors and chemical oxidizers, primary screen, counter-screen for diaphorase-coupled primary assays, biochemical, uHTS, resorufin fluorescence | diaphorase resazurin-to-resorufin fluorescence, NADH, 16 min; bacterial (C. kluyveri) enzyme, not human | inhibition, % at 20 µM | actives 0.69% (n = 190,000) | AID 1217, 2008;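 active = primary screen inhibition at 20 µM above a set limit, cut at about 50% in these data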;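 note: plate controls were DMSO with full reaction for no effect and wells lacking NADH for full effect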
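Test system: Clostridium kluyveri diaphorase enzyme / Quantity: diaphorase at 0.14 U/mL in enzyme working solution / Incubation: 16-min room-temperature incubation before reading / Benchmarks: NADH-free wells as positive control, DMSO-only neutral wells / Signal: resorufin fluorescence 544/590 nm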
p97 inhibitor = inhibitors of human p97 ATPase, primary screen, biochemical; Transitional endoplasmic reticulum ATPase (Homo sapiens), P55072; recombinant p97 ATPase, Kinase-Glo ATP luminescence, 3 h; inhibition, % at 8 µM; actives 0.42% (n = 220,000); AID 1481, 2009; in the data active = inhibition above about 15%;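 note: 0% = DMSO vehicle and 100% = wells lacking enzyme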
Target sequence (P55072 whole entry, looked up): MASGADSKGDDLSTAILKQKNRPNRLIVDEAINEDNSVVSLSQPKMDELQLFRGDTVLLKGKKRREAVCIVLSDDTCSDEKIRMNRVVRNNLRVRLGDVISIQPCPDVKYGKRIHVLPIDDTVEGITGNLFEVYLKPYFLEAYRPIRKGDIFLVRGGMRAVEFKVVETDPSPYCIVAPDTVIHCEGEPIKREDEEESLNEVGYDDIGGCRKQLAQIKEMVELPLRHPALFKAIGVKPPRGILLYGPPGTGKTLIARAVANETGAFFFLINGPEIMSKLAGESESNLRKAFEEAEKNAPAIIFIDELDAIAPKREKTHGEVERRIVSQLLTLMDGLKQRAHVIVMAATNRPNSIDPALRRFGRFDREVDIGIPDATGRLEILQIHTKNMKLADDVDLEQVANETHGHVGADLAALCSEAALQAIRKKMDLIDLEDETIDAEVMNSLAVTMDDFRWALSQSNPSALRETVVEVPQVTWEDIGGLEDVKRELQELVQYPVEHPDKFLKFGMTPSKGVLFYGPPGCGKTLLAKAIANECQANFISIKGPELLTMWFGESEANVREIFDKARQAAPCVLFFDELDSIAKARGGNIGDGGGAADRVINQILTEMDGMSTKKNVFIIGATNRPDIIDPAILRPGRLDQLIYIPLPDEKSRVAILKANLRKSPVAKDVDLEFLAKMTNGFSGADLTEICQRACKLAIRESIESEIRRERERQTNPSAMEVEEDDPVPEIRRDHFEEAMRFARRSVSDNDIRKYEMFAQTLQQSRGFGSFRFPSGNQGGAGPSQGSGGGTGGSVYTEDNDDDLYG
UBC9 SUMO inh = inhibitors of in vitro SUMOylation cascade, primary screen, biochemical, HTRF, uHTS | actives 0.36% (n = 290,000) | inhibition, % at 35 µM | HTRF SUMOylation assay, SAE1/SAE2 + UBC9; in the data active = inhibition above about 50%, passing the limit was not always enough
HKDC1 inh = HKDC1 hexokinase inhibitors, primary screen, biochemical, fluorescence, uHTS. Q2TB90. recombinant HKDC1, G6PDH/diaphorase resazurin coupled fluorescence. inhibition, % at 20 µM. actives 0.16% (n = 340,000). AID 493160, 2011;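 active = inhibition above about 35% when tested at 20 µM, limit read from the data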;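 note: plate controls were DMSO wells with enzyme for no effect and DMSO wells lacking enzyme for full effect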
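Material: recombinant HKDC1 hexokinase; Amount: HKDC1 at 5 µg/mL; Medium: Tris pH 8.0 buffer with MgCl2, Tween-20, BSA, BME; Schedule: 90 min reaction incubation at room temperature, dark; Technique: coupled resazurin fluorescence, excitation 525 nm, emission 613 nm.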
G6PDH counter = L. mesenteroides G6PDH inhibitors, counter-screen for G6PDH-coupled screening assays, biochemical, Leuconostoc mesenteroides enzyme. glucose-6-phosphate dehydrogenase [Leuconostoc mesenteroides]. Purified L. mesenteroides G6PDH, diaphorase/resazurin coupled fluorescence, 45 min. inhibition, % at 5 µM. actives 0.12% (n = 200,000); in the data active = inhibition above about 50%
p97 confirm = p97 ATPase inhibitors, retest, confirmation, biochemical; inhibition, % at 8 µM; AID 1517, 2009; recombinant p97 ATPase, Kinase-Glo ATP luminescence; actives 44% (n = 760); shares compounds with p97 inhibitor;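 active = percent inhibition of p97 ATPase above a set limit, the primary screen's mean plus 3 SD, cut at about 15% in these data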;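 note: 0% = DMSO wells and 100% = wells lacking p97 protein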
An asterisk follows results filed as active.

How did Cc1ccc2nc(-c3cccc(NC(=O)c4ccc5c(c4)OCCO5)c3)oc2c1 do in these assays?
Diaph inh CS: 7; p97 inhibitor: 5; UBC9 SUMO inh: 18; HKDC1 inh: -6; G6PDH counter: 1

What do the screens show for `CCc1ccc(-c2cc(C)no2)cc1S(=O)(=O)N1CCN(c2ccccc2)CC1`?
UBC9 SUMO inh: 8; HKDC1 inh: -2

Results for CCCCOc1ccccc1NC(=O)c1scc2c1OCCO2 ?
Diaph inh CS: 27; p97 inhibitor: 16*; UBC9 SUMO inh: -2; HKDC1 inh: -3; G6PDH counter: -2; p97 confirm: 20*

Results for CCOC(=O)C1CCCN(S(=O)(=O)c2cn(C)c(=O)n(C)c2=O)C1 (centres undefined) ?
Diaph inh CS: 20; p97 inhibitor: 17*; UBC9 SUMO inh: 15; HKDC1 inh: -5; G6PDH counter: -2; p97 confirm: 3

Results for CCOC(=O)c1nn(-c2ccc(Cl)cc2)c(C)cc1=O ?
UBC9 SUMO inh: -10; HKDC1 inh: -3

What do the screens show for `O=c1[nH]c(S)c(/C=C2\C=Nc3ccccc32)s1`?
p97 inhibitor: 22*; UBC9 SUMO inh: -4; HKDC1 inh: 8; p97 confirm: 16*

What do the screens show for `CCOc1ccc(N=C2SC(C(=O)Nc3ccccc3C#N)C(N)=C2C(=O)Nc2ccc(Cl)cc2)cc1` (centres undefined)?
Diaph inh CS: 10; p97 inhibitor: 19*; UBC9 SUMO inh: -10; HKDC1 inh: -4; G6PDH counter: 3; p97 confirm: 24*

How did O=S(=O)(NC(=S)NC1CCCCC1)c1ccc(Br)cc1 do in these assays?
Diaph inh CS: 20; p97 inhibitor: 4; UBC9 SUMO inh: 9; HKDC1 inh: 1; G6PDH counter: 2

How did COCOc1ccc(-c2oc3c(C/C=C(\C)CCC=C(C)C)ccc(O)c3c(=O)c2OCOC)c(OCOC)c1 do in these assays?
HKDC1 inh: -4

How did Cc1cc(/C=N/NC(N)=S)c(O)c(/C=N/NC(N)=S)c1 do in these assays?
p97 inhibitor: 19*; UBC9 SUMO inh: 35; HKDC1 inh: -15; p97 confirm: 20*

What do the screens show for `COc1ccc(CCNC(=O)C2CCC(=O)N2CCc2ccccc2)cc1OC` (centres undefined)?
Diaph inh CS: 3; p97 inhibitor: -3; UBC9 SUMO inh: 1; HKDC1 inh: -5; G6PDH counter: 6

How did Cn1cc([N+](=O)[O-])c(C(=O)Nc2nccs2)n1 do in these assays?
Diaph inh CS: 17; p97 inhibitor: 17*; UBC9 SUMO inh: 13; HKDC1 inh: -8; G6PDH counter: 12; p97 confirm: 7

How did CN(C)c1cccc2c1C(=O)c1ccccc1C2=O do in these assays?
Diaph inh CS: 28; p97 inhibitor: 1; UBC9 SUMO inh: -36; HKDC1 inh: 7; G6PDH counter: 29

What do the screens show for `Cc1ccc(NS(=O)(=O)c2cc(C(=O)Nc3cccnc3)ccc2C)cc1`?
UBC9 SUMO inh: -4; HKDC1 inh: -3

How did COc1ccc(/C=N/OCC(=O)N=Nc2c(O)[nH]c3ccc(Br)cc23)cc1 do in these assays?
Diaph inh CS: 4; p97 inhibitor: 1; UBC9 SUMO inh: 39; HKDC1 inh: -11; G6PDH counter: -1

What do the screens show for `O=C(/C=C/c1ccco1)Nc1cccc(C(=O)Nc2ccccc2C(=O)O)c1`?
p97 inhibitor: 46*; UBC9 SUMO inh: 48; HKDC1 inh: 13; p97 confirm: 30*

How did COc1ccc2[nH]cc(C(=O)CN3CC(C)CC(C)C3)c2c1 (centres undefined) do in these assays?
UBC9 SUMO inh: 2; HKDC1 inh: -1

How did CCC1=NN2C(=N)/C(=C/c3c(C)nn(-c4ccccc4)c3Cl)C(=O)N=C2S1 do in these assays?
Diaph inh CS: 6; p97 inhibitor: 6; UBC9 SUMO inh: 0; HKDC1 inh: -1; G6PDH counter: -5

What do the screens show for `CC(c1ccccc1)n1c(N2CCNCC2)nc2c1c(=O)[nH]c(=O)n2C` (centres undefined)?
UBC9 SUMO inh: 12; HKDC1 inh: 0

How did Cn1nc(-c2ccc(Cl)cc2)nc2c(=O)n(C)c(=O)nc1-2 do in these assays?
Diaph inh CS: -35; p97 inhibitor: 38*; UBC9 SUMO inh: -16; G6PDH counter: 61*; p97 confirm: 41*

What do the screens show for `COC(=O)CCCCC1SCC(NC(=O)c2ccccc2)C1=O` (centres undefined)?
Diaph inh CS: 8; p97 inhibitor: 17*; UBC9 SUMO inh: -5; HKDC1 inh: -3; G6PDH counter: 3; p97 confirm: 4

Results for CCCCn1c(NS(=O)(=O)c2ccccc2)c(S(=O)(=O)c2ccc(C)cc2)c2nc3ccccc3nc21 ?
Diaph inh CS: 35; p97 inhibitor: 25*; HKDC1 inh: 0; G6PDH counter: 11; p97 confirm: 29*

What do the screens show for `Nc1nc2c(c(=O)[nH]1)C(c1ccccc1)C1=C(N2)c2ccccc2C1=O` (centres undefined)?
p97 inhibitor: 9; UBC9 SUMO inh: 41; HKDC1 inh: 3

Results for CCOC(=O)C1=C(C)OC2(O)c3ccccc3C(=O)C12O (centres undefined) ?
p97 inhibitor: 17*; UBC9 SUMO inh: 94*; HKDC1 inh: -13; p97 confirm: 27*

What do the screens show for `CC(C)CN(C(=O)Cn1nnc(-c2ccc(F)cc2)n1)C1CCS(=O)(=O)C1` (centres undefined)?
HKDC1 inh: -2

How did Cc1cc(-c2n[nH]c(=S)n2/N=C/C=C/c2ccco2)n[nH]1 do in these assays?
p97 inhibitor: 24*; UBC9 SUMO inh: 35; HKDC1 inh: -13; p97 confirm: 9

What do the screens show for `C=CCN(c1ccccc1)S(=O)(=O)c1ccc2c(c1)NC(=O)C(C)C(=O)N2` (centres undefined)?
UBC9 SUMO inh: -2; HKDC1 inh: 2

What do the screens show for `COc1ccc(N2CCN(CC(=O)c3c(C)n(C)c4ccc(OC)cc34)CC2)cc1`?
p97 inhibitor: 27*; UBC9 SUMO inh: 22; HKDC1 inh: 5; p97 confirm: 34*

Results for O=c1c2ccccc2nc2c3ccccc3c(Cl)nn12 ?
p97 inhibitor: 21*; UBC9 SUMO inh: -1; G6PDH counter: 7; p97 confirm: 25*

What do the screens show for `COc1cccc(Nc2ccccc2C(=O)O)c1`?
Diaph inh CS: 16; p97 inhibitor: 16*; UBC9 SUMO inh: -14; HKDC1 inh: -2; G6PDH counter: 4; p97 confirm: 5

How did Cc1nnc(SCC(=O)Nc2c(Cl)cccc2Cl)n(N)c1=O do in these assays?
HKDC1 inh: -8

Screening results as filed in PubChem BioAssay.
